Test results published in ChEMBL document CHEMBL4513216, “Probing the Open Global Health Chemical Diversity Library for Multistage-Active Starting Points for Next-Generation Antimalarials” (ACS Infect Dis, 2020).

Test: Toxicity liver stage against HepG2, at 10uM
Assay type: cell-based
Design: test concentration 10 uM, cell line HepG2-A16-CD81EGFP
Settings: human, HepG2-A16-CD81EGFP cells; read-out: INHIBITION
Summary of the method: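 Uninfected HepG2-A16-CD81EGFP cells, 3 × 10^3 per well, 1536-well, plated on prespotted compound at 10 μM final, parasite-free screening media added to match infected plates; puromycin 10 μM positive, DMSO 0.5% negative; run in parallel with 48 h PbLuc assay at 37 °C, 5% CO2; viability by CellTiter-Glo luminescence, normalized to controls.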

Structure (SMILES)	cytotoxicity at 10 µM [%]
CNc1cc(-c2cc(OC)c(OC)c(OC)c2)ncn1	-11.8
c1coc(-c2nnc([C@H]3CCN(Cc4ccc5c(c4)OCO5)C3)o2)c1	-0.0837
F[C@@H]1CN(CC2CC2)C[C@@H]1OCc1nc2ncccc2[nH]1	5.52
CC(=O)N1N=C(c2ccccc2)OC1C(=O)NCC(=O)OC(C)(C)C (configuration not stated)	-0.376
O=C(CCc1ccccc1Br)N1CC(S(=O)(=O)C2CCCCC2)C1	-1.36
O=C(c1cccs1)N1CCc2nnc(COc3cncnc3)n2CC1	8.13
CC(=O)N1CCCn2c(nc(CNS(=O)(=O)C3CC3)cc2=O)C1	2.71
O=C(NCCN1CCCC1)c1ccc2c(-c3nccs3)noc2c1	-2.79
CN(C)S(=O)(=O)N1CCC2(CC1)CC(OCC1CC1)CO2 (configuration not stated)	-2.37
Cc1noc([C@@]23CCO[C@@H]2CCN(C(=O)c2c(C)noc2C)C3)n1	8.4
CC/N=c1\nc(NCC)nc2n1C(O)(Nc1cccc(C)c1C)CS2 (configuration not stated)	11.5
COc1cccc(NC(=O)Cn2cc(-c3ccccc3)ncc2=O)c1	-0.0638
O=C([C@H]1C[C@H]2OCC[C@H]2N(C(=O)C2CCOCC2)C1)N1CCCCO1	-8.28
Cc1nn(C)cc1Cn1cc(Cl)c(N)n1	-5.61
CCOC(=O)c1sc(NC(=O)CCCC(=O)O)c(C#N)c1C	11.6
COC(=O)CNC(=O)c1cc(-c2ccccc2)nc2ncnn12	-5.07
CCC(C)NC(=O)c1cc(S(=O)(=O)N2CCCC2)c(C)s1 (configuration not stated)	-2.6
CC(C)C(=O)NCCc1nc(-c2ccncc2)n[nH]1	7.78
CO[C@@H]1CCC[C@@H](NC(=O)c2cccc(F)c2)[C@H]1O	1.65
COc1cc(C(=O)NC(C)(C)CN2CCN(C)CC2)c2ccccc2n1	-1.41
Cc1nc(Nc2nnc(C)s2)cc(C2CCCN2C2CCCC2)n1 (configuration not stated)	-16.7
CC(=O)N1CCC(N2CC(Cc3nccc4ccn(C)c34)C2)CC1	17.7
CC1(C(=O)N2CCOCC2)CN(Cc2ncc[nH]2)CCO1 (configuration not stated)	-11.3

Structure (SMILES)	cytotoxicity at 10 µM [%]
CN(Cc1ccc(F)cc1)CC1(O)CCN(C(=O)c2ccncc2)C1 (configuration not stated)	-2.25
Cc1nc(O)c2nnn(C[C@H]3CCCN3C(=O)c3ccccc3F)c2n1	-20.4
COc1cccc(CNC(=O)c2ccccc2-n2cnc(CN)c2)c1	-17
O=C(N[C@@H]1CN(Cc2ccc3[nH]ccc3c2)C[C@H]1O)c1cscn1	-7.11
O=S(=O)(c1cccc(F)c1)N1CCCCC1c1ccn[nH]1 (configuration not stated)	0.692
Cn1ccc2ccnc(CC3CN(C(=O)C4CCC(F)(F)CC4)C3)c21	-2.78
CC(NC(C)(C)CN)c1ccccc1 (configuration not stated)	2.62
Cn1ccnc1S(=O)(=O)C(C(=O)N1CCCCC1)c1ccccc1 (configuration not stated)	24.5
CC(NCCn1cccn1)c1ccccc1F (configuration not stated)	-3.21
Cc1nc(-c2cc(C(=O)O)co2)cs1	3.39
CC(c1cccnc1)N(C)C(=O)NCCOc1ccc(C#N)cc1 (configuration not stated)	-6.17
O=C(NCCc1cccc(Cl)c1)C1CCOCC1	-8.47
COCc1cc(N(C)Cc2ccccn2)nc(C(C)(C)C)n1	12.1
CC(C)CCNC(=O)NC(C)c1nncn1C (configuration not stated)	-9.9
CC(CNC(=O)c1ccncc1F)Oc1ccc(F)cc1 (configuration not stated)	0.0383
O=C(CNC1CCc2ncnn2C1)N(Cc1cccs1)C1CC1 (configuration not stated)	-3.09
O=C(NCc1nncn1C1CC1)C1(c2cccc(F)c2)CCOCC1	-2.07
Cc1cc(C(=O)NCC2CCCO2)c(C)n1-c1cccnc1 (configuration not stated)	4.95
CCNC(=O)NCc1cnn(-c2ccc(F)cc2F)c1	-6.52
CS(=O)(=O)Nc1cccc(CNC(=O)CCC(=O)c2cccs2)c1	1.73
O=C(CNCC1CCCN1c1cccnn1)NCCc1cccs1 (configuration not stated)	-6.84
Cc1ccc(N2CCCC(N(C)Cc3nnc(C4CC4)o3)C2)nn1 (configuration not stated)	6.2
CS(=O)(=O)CCCNC(=O)C1(c2cccc(Cl)c2)CC1	-2.26

Structure (SMILES)	cytotoxicity at 10 µM [%]
Cn1cc(Br)c(=O)c(NS(=O)(=O)c2ccc3c(c2)CCC3)c1	-3.47
CCC(=O)NCC(c1ccc(SC)cc1)N1CCc2sccc2C1 (configuration not stated)	4.05
CCc1ccc(C(=O)N2CCC(c3nncn3CC)CC2)o1	3.14
Cc1cc(C)cc(OCCN(C)Cc2cscn2)c1	6.56
CCC(NCc1ccccc1C)c1ccccc1OCC(=O)NC (configuration not stated)	16.9
NC(=O)CN(Cc1ccc(Br)cc1)C(=O)c1ccccn1	6.85
CN(C(=O)Cc1coc(-c2cccs2)n1)C1(C#N)CCC1	6.52
Cc1cccnc1NC(=O)NC(CCO)C(C)(C)C (configuration not stated)	2.3
CCc1nc(CNC2CCN(S(C)(=O)=O)CC2)cs1	0.684
COCCC(=O)NCCCOC1CCCc2ccccc21 (configuration not stated)	-6.87
COCCCNC(=O)COc1ccccc1C(F)(F)F	14.7
Cc1occc1C(=O)N1CCc2c(COCC3CC3)cncc2C1	-0.799
C/C=C(\C)CN1CCC2(CCC(=O)N2OCc2ccccc2F)CC1	5.24
COc1cccc(Cl)c1C(C(=O)O)N1CCC(O)(c2cccnc2)CC1 (configuration not stated)	6.03
OCCCN1CCc2onc(C(c3ccccc3)c3ccccc3)c2C1	-5.51
CCOc1ccc(CN2CC[C@@](C)(O)[C@@H](Cc3ccccc3)C2)cn1	-2.02
COCCc1ncc(-c2c(C#N)c(N)nc3c2CCc2[nH]ccc2-3)cn1	-0.508
CC(C)c1nccn1C(C)C(=O)NC1CCOCC1 (configuration not stated)	-2.07
CC(C)Oc1cccc(F)c1C(C(=O)O)N1CCCN(C)CC1 (configuration not stated)	0.992
CCc1c(C)sc2ncnc(N3CC[C@@H](N4CCC(O)CC4)[C@H](O)C3)c12	6.96
CN(C)CCn1ccnc1C1CCCN(c2cc(N)ncn2)C1 (configuration not stated)	-7.76
Cn1ccnc1C1CCN(CCN2CCOCC2)CC1	4.69
CC1CN(c2ccccc2Cl)C(=O)CN1C(=O)c1c[nH]c(=O)c(Cl)c1 (configuration not stated)	0.345

Structure (SMILES)	cytotoxicity at 10 µM [%]
COCCCn1cnnc1CNc1cc(C)nc2ccnn12	-7.79
CCN1CCCC1Cn1ccc2c(OC)c(OC)ccc2c1=O (configuration not stated)	-2.78
NC(=O)[C@@H]1CCCN1C(=O)c1csc(-c2ccc(C(F)(F)F)cc2)n1	-2
CN(Cc1ccccc1)c1cnn(CC2CCCCO2)c(=O)c1 (configuration not stated)	0.992
O=C([C@H](O)c1ccccc1)N1CCN(c2cccc(Cl)c2)C(=O)C1	-6.17
CC(=O)c1c(C)nn(CC(=O)N2Cc3cnc(CC(C)C)nc3C2)c1C	3.75
Cc1cc2nc(C(C)C)cc(N3CCSCC3)n2n1	3.24
Cc1cc(C)n(CCCN(C)c2cc(N(C)C)ncn2)n1	3.85
N#Cc1cc2c(=O)n(CC(O)C(F)(F)F)ccc2[nH]c1=O (configuration not stated)	-1.99
COc1cc(CN2CCCC(Nc3cccc(F)c3)C2)cc(OC)c1O (configuration not stated)	1.66
NC(=O)NCC(=O)N1CCC2(CC1)c1ccccc1CC2O (configuration not stated)	4.22
Cn1c(=O)c2cc(C(=O)NCCOCC(F)(F)F)ccc2n(C)c1=O	-13.9
O=C(CC1CCCC1)N1CCCC(c2n[nH]c3nccnc23)C1 (configuration not stated)	-2.6
OCCn1nccc1C1CCN(CCOc2ccccc2F)CC1	-5.25
CCc1ncc2c(n1)CN(Cc1nc(-c3ccoc3)no1)CC2	1.61
CCCc1n[nH]c(C2CN(C(=O)c3ccc[nH]3)CCO2)n1 (configuration not stated)	-9.29
COc1cc(C(=O)N(Cc2cnn(C)c2)C(C)C)ccc1OC(C)C	-6.02
CN(Cc1ccc2c(c1)OCO2)C(=O)NCCc1cnn(C)c1	-2.69
Cc1ccccc1C1(C(=O)N2CCCC(n3cncn3)C2)CC1 (configuration not stated)	-4.37
O=C(NCCCn1ccnc1)N1CCCC1c1ccsc1 (configuration not stated)	-6.04
c1cnn(CC2CCCN2Cc2cn3ccsc3n2)c1 (configuration not stated)	-10.2
O=C(c1csnn1)N1CCCC(n2cncn2)C1 (configuration not stated)	5.81
COc1ccccc1CNC(=O)N1CCCC(c2nncn2C)C1 (configuration not stated)	-6.51

Structure (SMILES)	cytotoxicity at 10 µM [%]
CC(C)c1noc(C(C)N2CCN(Cc3ccccc3C#N)CC2)n1 (configuration not stated)	-8.13
CC(C)Cc1noc(CN2CCOC(Cn3cncn3)C2)n1 (configuration not stated)	-2.58
CCc1nc(CC(=O)N2CCOCC2c2ncon2)cs1 (configuration not stated)	-2.58
Cc1cnc(CN2CCCC(c3cc(C(N)=O)[nH]n3)C2)o1 (configuration not stated)	-9.14
Cc1ccc(CCN2CCC(N(C)Cc3noc(C4CC4)n3)C2)cc1 (configuration not stated)	-8.31
COc1ccnc(C(=O)N2CCCC(c3noc(C)n3)C2)c1 (configuration not stated)	-4.64
Cc1nn(C)c(N(C)C)c1CNCc1ccccc1CN(C)C	-0.553
FC(F)(F)Cc1noc(CN2CCCC2c2noc(C3CC3)n2)n1 (configuration not stated)	-2.7
Cn1cnnc1C1CCCN(C(=O)c2n[nH]c3ccccc23)C1 (configuration not stated)	0.914
Cc1cc2c(cc1CNC(Cc1cccs1)c1nccs1)OCO2 (configuration not stated)	6.76
CC(C)N(C)C(=O)C1CCC2(CCNCC2)O1 (configuration not stated)	-129
CC(C)N1CCC2(CC1)C(=O)N(c1cccnc1)c1c(F)cccc12	7.13
Cc1c(C2CCCN(C(=O)C3CC3)C2)n2c(nc1=O)CCC2 (configuration not stated)	-1.85
CN(Cc1ccco1)C1COC2(CCN(Cc3nccs3)CC2)C1 (configuration not stated)	2.93
c1cnc(-c2noc(C3CN(Cc4ccsc4)C3)n2)cn1	0.435
CCCS(=O)(=O)N1Cc2ccnn2CC(c2nc(C)no2)C1 (configuration not stated)	5.98
CNC(=O)CCc1cc(C2CCNCC2)nc(C)n1	-6.41
Cc1noc([C@@H]2C[C@H]3CN(Cc4scnc4C)C[C@H]3O2)n1	-136
CCOc1ccc(CN2CCc3nc4ccsc4c(=O)n3CC2)cc1	-6.74
COc1ccc(CN2CCO[C@H]3CN(C4CCCC4)CC[C@H]3C2=O)cc1	-138
